Data published in ChEMBL document CHEMBL4359877, “Identification of benzothiazinones containing an oxime functional moiety as new anti-tuberculosis agents” (Eur J Med Chem, 2019).

Key:
[1] = Half life in Sprague-Dawley rat at 25 mg/kg, po measured upto 24 hrs by HPLC analysis; type: ADME, organism-based; conditions: in vivo
How it was run: (§1)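 SD rats, 180–220 g; single intravenous dose 2.5 mg/kg or oral doses of 25, 50 or 200 mg/kg, n = 6, half of each sex. Serum sampling, acetonitrile deproteinisation and HPLC quantification followed the mouse procedure. Parameters derived from concentration–time data; F% obtained from the oral and IV exposures.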

[2] = Cmax in Sprague-Dawley rat at 200 mg/kg, po measured upto 24 hrs by HPLC analysis; type: ADME, organism-based; parameters: dose 200 mg/kg, route oral; conditions: in vivo; how it was run: as §1
[3] = Acute toxicity in Sprague-Dawley rat assessed as death at 2 g/kg, po measured continuously for first 4 hrs followed by every 1 hr for next 24 hrs and subsequent 8 hrs interval for 7 days; type: organism-based; conditions: in vivo, 2000 mg/kg
How it was run: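 SD rats, 180–220 g, randomised, ten per group, food withheld overnight. Single oral dose of 2 g/kg suspended in 5% CMC; controls given vehicle only. Watched continuously for 4 h, hourly for the next 24 h, then every 8 h through day 7 for deaths or changes. Read-out is survivors/total at 7 days.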

Cytochrome P450 2C19 = Cytochrome P450 2C19 (Homo sapiens, UniProt P33261); experiment: Inhibition of CYP2C19 (unknown origin); type: ADME
Chain of Cytochrome P450 2C19 (P33261 whole entry): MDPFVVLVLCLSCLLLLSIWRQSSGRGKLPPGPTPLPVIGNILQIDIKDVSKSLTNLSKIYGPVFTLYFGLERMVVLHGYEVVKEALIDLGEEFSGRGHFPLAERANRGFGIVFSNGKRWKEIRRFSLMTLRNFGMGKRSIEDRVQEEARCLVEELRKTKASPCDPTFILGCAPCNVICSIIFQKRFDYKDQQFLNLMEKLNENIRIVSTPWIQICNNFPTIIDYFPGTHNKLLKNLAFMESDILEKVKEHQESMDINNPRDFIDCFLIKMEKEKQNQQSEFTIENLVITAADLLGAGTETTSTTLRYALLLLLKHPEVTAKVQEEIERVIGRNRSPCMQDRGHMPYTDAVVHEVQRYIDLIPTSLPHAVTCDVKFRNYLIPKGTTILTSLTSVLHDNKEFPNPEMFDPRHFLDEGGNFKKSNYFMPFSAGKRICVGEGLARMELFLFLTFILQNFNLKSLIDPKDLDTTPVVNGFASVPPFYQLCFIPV

[4] = Oral bioavailability in Sprague-Dawley rat at 25 mg/kg measured upto 24 hrs by HPLC analysis; type: ADME, organism-based; conditions: in vivo; how it was run: as §1
[5] = system: Mycobacterium tuberculosis; experiment: Antimycobacterial activity against Mycobacterium tuberculosis H37Rv assessed as reduction in bacterial cell growth at 32 ug/ml by Low-oxygen recovery assay; type: functional
[6] = system: Mycobacterium tuberculosis; experiment: Antituberculosis activity against Mycobacterium tuberculosis H37Rv infected in BALB/C mouse assessed as reduction in log10CFU in lungs at 25 mg/kg, po administered once daily for 5 days per week for a total of 3 weeks started on day 10 post-infection; type: functional
[7] = Half life in ICR mouse at 25 mg/kg, po measured upto 24 hrs by HPLC analysis; type: ADME, organism-based; conditions: in vivo
How it was run: (§2)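 Female SPF ICR mice, 18–22 g, fasted overnight, 3 per group; single oral dose 25 mg/kg as suspension in 0.5% CMC. Jugular vein blood drawn at 0.25, 0.5, 1, 2, 4, 6, 8 and 24 h; serum deproteinised with acetonitrile, dried, redissolved and quantified by HPLC. AUC, t1/2, Cmax and Tmax taken directly from concentration–time data.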

CYP1A2 = target: T1, CYP1A2 (Homo sapiens, UniProt P05177); experiment: (§3) Inhibition of CYP1A2 (unknown origin); type: ADME
T1 sequence (P05177 whole entry): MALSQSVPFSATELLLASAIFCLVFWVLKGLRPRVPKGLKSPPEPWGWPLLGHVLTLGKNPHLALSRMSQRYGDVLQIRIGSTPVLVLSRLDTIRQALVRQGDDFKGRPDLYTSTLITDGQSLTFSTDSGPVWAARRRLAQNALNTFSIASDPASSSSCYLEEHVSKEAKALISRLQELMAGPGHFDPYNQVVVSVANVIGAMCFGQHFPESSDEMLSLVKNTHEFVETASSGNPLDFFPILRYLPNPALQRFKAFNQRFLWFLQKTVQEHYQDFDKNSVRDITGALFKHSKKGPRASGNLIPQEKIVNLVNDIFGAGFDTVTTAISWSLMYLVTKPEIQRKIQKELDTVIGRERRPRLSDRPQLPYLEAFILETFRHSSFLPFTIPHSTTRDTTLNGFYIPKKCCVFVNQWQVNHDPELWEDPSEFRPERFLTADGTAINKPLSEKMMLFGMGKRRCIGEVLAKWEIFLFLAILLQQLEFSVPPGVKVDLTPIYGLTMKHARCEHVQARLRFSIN

[8] = AUC (0 to infinity) in ICR mouse at 25 mg/kg, po measured upto 24 hrs by HPLC analysis; type: ADME, organism-based; parameters: dose 25 mg/kg, time infinity, route oral; conditions: in vivo; how it was run: as §2
[9] = AUC (0 to infinity) in Sprague-Dawley rat at 200 mg/kg, po by HPLC analysis; type: ADME, organism-based; parameters: dose 200 mg/kg, route oral, time infinity; conditions: in vivo; how it was run: as §1
[10] = Cmax in Sprague-Dawley rat at 50 mg/kg, po measured upto 24 hrs by HPLC analysis; type: ADME, organism-based; parameters: dose 50 mg/kg, route oral; conditions: in vivo; how it was run: as §1
[11] = Half life in Sprague-Dawley rat at 2.5 mg/kg, iv measured upto 24 hrs by HPLC analysis; type: ADME, organism-based; conditions: in vivo; how it was run: as §1
[12] = system: Mycobacterium tuberculosis; experiment: Antimycobacterial activity against Mycobacterium tuberculosis H37Rv assessed as reduction in bacterial cell growth by Low-oxygen recovery assay; type: functional
[13] = AUC (0 to infinity) in Sprague-Dawley rat at 2.5 mg/kg, iv by HPLC analysis; type: ADME, organism-based; parameters: dose 2.5 mg/kg, route intravenous, time infinity; conditions: in vivo; how it was run: as §1
[14] = Mutagenicity in Salmonella typhimurium TA102 in presence of S9 fraction by mini-Ames test; type: toxicity, subcellular; conditions: salmonella enterica subsp. enterica serovar typhimurium
[15] = Cytotoxicity against African green monkey Vero cells assessed as reduction in cell viability; type: cell-based; conditions: chlorocebus sabaeus
[16] = Cmax in ICR mouse at 25 mg/kg, po measured upto 24 hrs by HPLC analysis; type: ADME, organism-based; parameters: dose 25 mg/kg, route oral; conditions: in vivo; how it was run: as §2
[17] = Half life in Sprague-Dawley rat at 200 mg/kg, po measured upto 24 hrs by HPLC analysis; type: ADME, organism-based; conditions: in vivo; how it was run: as §1
[18] = Tmax in Sprague-Dawley rat at 50 mg/kg, po measured upto 24 hrs by HPLC analysis; type: ADME, organism-based; conditions: in vivo; how it was run: as §1
[19] = Tmax in Sprague-Dawley rat at 25 mg/kg, po measured upto 24 hrs by HPLC analysis; type: ADME, organism-based; conditions: in vivo; how it was run: as §1
[20] = Oral bioavailability in Sprague-Dawley rat at 50 mg/kg measured upto 24 hrs by HPLC analysis; type: ADME, organism-based; conditions: in vivo; how it was run: as §1
[21] = Mutagenicity in Salmonella typhimurium TA100 in presence of S9 fraction by mini-Ames test; type: toxicity, subcellular; conditions: salmonella enterica subsp. enterica serovar typhimurium
CYP3A4 = CYP3A4 (Homo sapiens, UniProt P08684); experiment: (§4) Inhibition of CYP3A4 (unknown origin); type: ADME
Chain of CYP3A4 (P08684 whole entry): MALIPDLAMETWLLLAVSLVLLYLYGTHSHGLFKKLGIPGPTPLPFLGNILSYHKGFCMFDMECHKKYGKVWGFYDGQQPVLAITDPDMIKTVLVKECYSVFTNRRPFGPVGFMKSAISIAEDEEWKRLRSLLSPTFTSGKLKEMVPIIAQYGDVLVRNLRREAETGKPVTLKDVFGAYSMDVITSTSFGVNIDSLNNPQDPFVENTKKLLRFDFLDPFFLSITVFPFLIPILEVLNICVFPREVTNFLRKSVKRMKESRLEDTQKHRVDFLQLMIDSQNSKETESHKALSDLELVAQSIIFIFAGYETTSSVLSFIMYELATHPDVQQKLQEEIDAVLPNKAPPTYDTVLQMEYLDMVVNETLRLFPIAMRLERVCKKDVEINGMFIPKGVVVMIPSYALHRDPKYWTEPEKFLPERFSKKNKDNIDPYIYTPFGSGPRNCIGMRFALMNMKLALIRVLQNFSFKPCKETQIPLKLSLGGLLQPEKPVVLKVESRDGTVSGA

[22] = Half life in Sprague-Dawley rat at 50 mg/kg, po measured upto 24 hrs by HPLC analysis; type: ADME, organism-based; conditions: in vivo; how it was run: as §1
CYP2C9 = CYP2C9 (Homo sapiens, UniProt P11712); experiment: (§5) Inhibition of CYP2C9 (unknown origin); type: ADME
Chain of CYP2C9 (P11712 whole entry): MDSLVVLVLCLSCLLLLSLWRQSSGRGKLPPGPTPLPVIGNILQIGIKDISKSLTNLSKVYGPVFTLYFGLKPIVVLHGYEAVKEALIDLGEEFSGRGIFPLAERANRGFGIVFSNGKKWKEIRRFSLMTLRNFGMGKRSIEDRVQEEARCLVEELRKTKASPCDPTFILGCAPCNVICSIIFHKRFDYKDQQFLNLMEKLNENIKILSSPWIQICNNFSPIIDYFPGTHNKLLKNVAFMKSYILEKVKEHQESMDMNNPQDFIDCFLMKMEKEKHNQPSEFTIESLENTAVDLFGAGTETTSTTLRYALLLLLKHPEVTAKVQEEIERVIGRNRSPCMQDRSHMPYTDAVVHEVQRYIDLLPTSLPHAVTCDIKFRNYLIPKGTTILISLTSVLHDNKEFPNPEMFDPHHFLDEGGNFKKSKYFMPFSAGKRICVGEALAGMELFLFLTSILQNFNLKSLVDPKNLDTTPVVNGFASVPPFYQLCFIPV

[23] = Cmax in Sprague-Dawley rat at 2.5 mg/kg, iv measured upto 24 hrs by HPLC analysis; type: ADME, organism-based; parameters: dose 2.5 mg/kg, route intravenous; conditions: in vivo; how it was run: as §1
[24] = MRT in ICR mouse at 25 mg/kg, po measured upto 24 hrs by HPLC analysis; type: ADME, organism-based; conditions: in vivo; how it was run: as §2
[25] = Tmax in ICR mouse at 25 mg/kg, po measured upto 24 hrs by HPLC analysis; type: ADME, organism-based; conditions: in vivo; how it was run: as §2
[26] = system: Mycobacterium tuberculosis; experiment: Antimycobacterial activity against Mycobacterium tuberculosis H37Rv ATCC 27294 assessed as reduction in bacterial cell growth incubated for 7 days by microplate alamar blue assay; type: functional; conditions: H37Rv ATCC 27294, 168 h
How it was run: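 MABA: H37Rv or clinical MDR isolates (resistant to INH and RFP, Beijing Chest Hospital patients) grown to late log phase in 7H9 with glycerol, Tween 80 and ADC, washed, filtered and frozen. Two-fold compound dilutions with 2 × 10⁵ CFU per well, 37 °C; Alamar blue plus Tween 80 added on day 7, fluorescence (ex 530/em 590) read after 16–24 h. MIC = lowest concentration giving ≥90% fluorescence reduction versus mean of bacterium-only controls; RIF and INH as positive controls.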

[27] = AUC (0 to infinity) in Sprague-Dawley rat at 50 mg/kg, po by HPLC analysis; type: ADME, organism-based; parameters: dose 50 mg/kg, time infinity, route oral; conditions: in vivo; how it was run: as §1
[28] = Tmax in Sprague-Dawley rat at 200 mg/kg, po measured upto 24 hrs by HPLC analysis; type: ADME, organism-based; conditions: in vivo; how it was run: as §1
[29] = Cmax in Sprague-Dawley rat at 25 mg/kg, po measured upto 24 hrs by HPLC analysis; type: ADME, organism-based; parameters: dose 25 mg/kg, route oral; conditions: in vivo; how it was run: as §1
[30] = Oral bioavailability in Sprague-Dawley rat at 200 mg/kg measured upto 24 hrs by HPLC analysis; type: ADME, organism-based; conditions: in vivo; how it was run: as §1
[31] = system: Mycobacterium tuberculosis; experiment: Antituberculosis activity against Mycobacterium tuberculosis H37Rv infected in BALB/C mouse assessed as colony forming unit in lungs at 25 mg/kg, po administered once daily via gavage for 5 days per week for 3 weeks starting from 10 days post-infection (reference value: 6.44 +/- 0.34); type: functional
[32] = Mutagenicity in Salmonella typhimurium TA102 in absence of S9 fraction by mini-Ames test; type: toxicity; conditions: salmonella enterica subsp. enterica serovar typhimurium
[33] = AUC (0 to infinity) in Sprague-Dawley rat at 25 mg/kg, po by HPLC analysis; type: ADME, organism-based; parameters: dose 25 mg/kg, route oral, time infinity; conditions: in vivo; how it was run: as §1
CYP2D6 = CYP2D6 (Homo sapiens, UniProt P10635); experiment: (§6) Inhibition of CYP2D6 (unknown origin); type: ADME
Chain of CYP2D6 (P10635 whole entry): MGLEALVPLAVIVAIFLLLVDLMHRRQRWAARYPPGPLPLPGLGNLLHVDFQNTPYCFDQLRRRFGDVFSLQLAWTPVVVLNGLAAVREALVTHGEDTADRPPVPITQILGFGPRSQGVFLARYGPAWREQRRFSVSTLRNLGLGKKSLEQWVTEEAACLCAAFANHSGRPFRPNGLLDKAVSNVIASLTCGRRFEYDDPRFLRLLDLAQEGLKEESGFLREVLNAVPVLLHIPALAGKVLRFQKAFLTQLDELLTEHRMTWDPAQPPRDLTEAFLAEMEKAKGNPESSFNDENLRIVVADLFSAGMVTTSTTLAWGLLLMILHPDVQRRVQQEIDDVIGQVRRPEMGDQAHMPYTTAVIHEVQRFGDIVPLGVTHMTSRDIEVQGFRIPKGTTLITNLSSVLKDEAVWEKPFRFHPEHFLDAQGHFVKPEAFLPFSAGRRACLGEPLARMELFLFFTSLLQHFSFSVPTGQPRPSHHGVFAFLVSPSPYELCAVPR

[34] = Mutagenicity in Salmonella typhimurium TA100 in absence of S9 fraction by mini-Ames test; type: toxicity; conditions: salmonella enterica subsp. enterica serovar typhimurium
Cytochrome P450 1A2 = target: T2, Cytochrome P450 1A2 (Homo sapiens, UniProt P05177); experiment: as §3; type: ADME
T2 sequence (P05177 whole entry): T1 sequence (P05177 whole entry)

[35] = target: Voltage-gated inwardly rectifying potassium channel KCNH2 (Homo sapiens, UniProt Q12809); experiment: Inhibition of human ERG transfected in HEK293 cells by whole-cell patch clamp method; type: cell-based
Chain of Voltage-gated inwardly rectifying potassium channel KCNH2 (Q12809 whole entry): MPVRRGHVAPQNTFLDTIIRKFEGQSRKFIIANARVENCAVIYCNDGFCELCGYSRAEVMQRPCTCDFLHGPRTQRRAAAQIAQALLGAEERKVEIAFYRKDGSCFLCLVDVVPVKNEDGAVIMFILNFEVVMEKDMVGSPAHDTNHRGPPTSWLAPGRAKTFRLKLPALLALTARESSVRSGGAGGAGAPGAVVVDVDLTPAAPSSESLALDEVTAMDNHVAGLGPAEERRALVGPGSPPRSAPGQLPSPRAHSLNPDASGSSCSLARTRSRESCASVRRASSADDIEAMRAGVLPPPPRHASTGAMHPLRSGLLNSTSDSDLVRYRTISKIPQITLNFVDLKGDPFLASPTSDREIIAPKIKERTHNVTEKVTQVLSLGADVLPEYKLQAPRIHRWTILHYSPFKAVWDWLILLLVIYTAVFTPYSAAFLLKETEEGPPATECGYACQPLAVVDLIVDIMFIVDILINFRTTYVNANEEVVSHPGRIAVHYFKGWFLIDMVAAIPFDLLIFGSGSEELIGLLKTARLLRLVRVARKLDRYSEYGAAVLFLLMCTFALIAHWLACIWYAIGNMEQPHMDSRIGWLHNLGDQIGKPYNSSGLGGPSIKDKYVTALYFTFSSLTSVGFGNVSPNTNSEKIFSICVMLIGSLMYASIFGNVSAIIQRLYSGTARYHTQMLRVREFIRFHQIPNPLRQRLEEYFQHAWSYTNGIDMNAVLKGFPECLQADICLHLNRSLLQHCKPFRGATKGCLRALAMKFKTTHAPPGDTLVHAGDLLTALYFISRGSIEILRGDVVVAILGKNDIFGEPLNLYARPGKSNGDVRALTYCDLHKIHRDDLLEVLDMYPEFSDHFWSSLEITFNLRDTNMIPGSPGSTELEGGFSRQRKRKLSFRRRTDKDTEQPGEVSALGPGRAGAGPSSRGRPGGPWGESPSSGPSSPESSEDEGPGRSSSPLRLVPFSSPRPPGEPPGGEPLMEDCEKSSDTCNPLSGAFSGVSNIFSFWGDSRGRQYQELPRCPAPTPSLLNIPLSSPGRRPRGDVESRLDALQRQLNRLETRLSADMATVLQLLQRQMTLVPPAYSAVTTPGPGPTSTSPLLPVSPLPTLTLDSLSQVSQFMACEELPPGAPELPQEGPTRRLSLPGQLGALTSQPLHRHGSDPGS

Cytochrome P450 3A4 = Cytochrome P450 3A4 (Homo sapiens, UniProt P08684); experiment: as §4; type: ADME
Chain of Cytochrome P450 3A4 (P08684 whole entry): as the sequence (P08684 whole entry) above

Cytochrome P450 2C9 = Cytochrome P450 2C9 (Homo sapiens, UniProt P11712); experiment: as §5; type: ADME
Chain of Cytochrome P450 2C9 (P11712 whole entry): as the sequence (P11712 whole entry) above

Cytochrome P450 2D6 = Cytochrome P450 2D6 (Homo sapiens, UniProt P10635); experiment: as §6; type: ADME
Chain of Cytochrome P450 2D6 (P10635 whole entry): as the sequence (P10635 whole entry) above

SMILES	half-life [1]	Cmax [2]	Activity [3]	IC50 (Cytochrome P450 2C19)	bioavailability [4]	inhibition at 32 µg/mL [5]	half-life [7]	AUC(0-inf) [8]	AUC(0-inf) [9]	Cmax [10]	half-life [11]	MIC [12]	AUC(0-inf) [13]	Activity [14]	CC50 [15]	Cmax [16]	half-life [17]	Tmax [18]	Tmax [19]	bioavailability [20]	also measured
CON=C1CCC(CN2CCN(c3nc(=O)c4cc(C(F)(F)F)cc([N+](=O)[O-])c4s3)CC2)CC1 (stereo not drawn)	3.2 h	18200 ng/mL	Non-Toxic	7.8 µM	46.1%	86%	1.65 h	27500 ng·h/mL	128000 ng·h/mL	10100 ng/mL	1.77 h	> 32 µg/mL	5720 ng·h/mL	Non-Toxic	> 64 µg/mL	8570 ng/mL	6.73 h	1.67 h	1.25 h	40.4%	Activity [6]: 4.04 log10CFU; IC50 (CYP1A2): > 10 µM; Activity [21]: Non-Toxic; IC50 (CYP3A4): > 10 µM; half-life [22]: 4.13 h; IC50 (CYP2C9): > 10 µM; Cmax [23]: 2590 ng/mL; MRT [24]: 2.46 h; Tmax [25]: 0.25 h; MIC90 [26]: < 0.016 µg/mL; AUC(0-inf) [27]: 45900 ng·h/mL; Tmax [28]: 2.83 h; Cmax [29]: 6230 ng/mL; bioavailability [30]: 30.3%; Activity [31]: 2.4 log10CFU; Activity [32]: Non-Toxic; AUC(0-inf) [33]: 26800 ng·h/mL; IC50 (CYP2D6): > 10 µM; Activity [34]: Non-Toxic
O=c1nc(N2CCN(CC3CCCCC3)CC2)sc2c([N+](=O)[O-])cc(C(F)(F)F)cc12 [MACOZINONE]	4.23 h	804 ng/mL	Non-Toxic	3.77 µM	10.7%	78%	2.78 h	1660 ng·h/mL	4720 ng·h/mL	694 ng/mL	1.64 h	> 32 µg/mL	1540 ng·h/mL	Non-Toxic	> 64 µg/mL	912 ng/mL	5.76 h	1.33 h	0.91 h	10.2%	IC50 (Cytochrome P450 1A2): > 10 µM; IC50 [35]: 102 µM; Activity [21]: Non-Toxic; IC50 (Cytochrome P450 3A4): > 10 µM; half-life [22]: 4.86 h; IC50 (Cytochrome P450 2C9): > 10 µM; Cmax [23]: 1440 ng/mL; MRT [24]: 3.17 h; Tmax [25]: 0.25 h; MIC90 [26]: < 0.016 µg/mL; AUC(0-inf) [27]: 3120 ng·h/mL; Tmax [28]: 2.5 h; Cmax [29]: 463 ng/mL; bioavailability [30]: 3.82%; Activity [31]: 2.65 log10CFU; Activity [32]: Non-Toxic; AUC(0-inf) [33]: 1600 ng·h/mL; IC50 (Cytochrome P450 2D6): > 10 µM; Activity [34]: Non-Toxic
